Laboratory results as given in ChEMBL document CHEMBL1123134, “Diterpenoid sweeteners. Synthesis and sensory evaluation of stevioside analogues with improved organoleptic properties” (1985).

What was measured:
Assay type in all cases: functional
Homo sapiens [1] = organism: Homo sapiens; assay: Sensory evaluation was done for sweetness at a concentration of 650 p.p.m. against sample intensity relative to 10% sucrose.
Method in brief: (§1)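 Sweetness tasted in solutions held near pH ~7, so carboxylic acids are ionized. Potency is reported two ways: on a weight basis (Pw) and on a molar basis (Pm).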

Homo sapiens [2] = organism: Homo sapiens; assay: Sensory evaluation was done at a concentration of 650 p.p.m. against property of sweetness.
Method in brief: (§2)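 Aqueous sample solutions were tasted at about pH 7, so carboxylic acids were in ionized form.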

Homo sapiens [3] = organism: Homo sapiens; assay: Sensory evaluation was done for sweetness at a concentration of 650 p.p.m. against compound potency calculated on weight basis.; method in brief: as §1
Homo sapiens [4] = organism: Homo sapiens; assay: Sensory evaluation was done for sweetness at a concentration of 650 p.p.m. against compound potency calculated on a molar basis.; method in brief: as §1
Homo sapiens [5] = organism: Homo sapiens; assay: Sensory evaluation was done at a concentration of 650 p.p.m. against other properties.; method in brief: as §2
Homo sapiens [6] = organism: Homo sapiens; assay: Sensory evaluation was done at a concentration of 650 p.p.m. against property of bitterness.; method in brief: as §2
Homo sapiens [7] = organism: Homo sapiens; assay: Sensory evaluation was done at a concentration of 634 p.p.m. against property of sweetness.; method in brief: as §2
Homo sapiens [8] = organism: Homo sapiens; assay: Sensory evaluation was done for sweetness at a concentration of 634 p.p.m. against compound potency calculated on weight basis.; method in brief: as §1
Homo sapiens [9] = organism: Homo sapiens; assay: Sensory evaluation was done at a concentration of 634 p.p.m. against property of bitterness.; method in brief: as §2
Homo sapiens [10] = organism: Homo sapiens; assay: Sensory evaluation was done at a concentration of 634 p.p.m. against other properties.; method in brief: as §2
Homo sapiens [11] = organism: Homo sapiens; assay: Sensory evaluation was done for sweetness at a concentration of 634 p.p.m. against sample intensity relative to 10% sucrose.; method in brief: as §1
Homo sapiens [12] = organism: Homo sapiens; assay: Sensory evaluation was done for sweetness at a concentration of 634 p.p.m. against compound potency calculated on a molar basis.; method in brief: as §1
Homo sapiens [13] = organism: Homo sapiens; assay: Sensory evaluation was done at a concentration of 1000 p.p.m. against property of sweetness.; method in brief: as §2
Homo sapiens [14] = organism: Homo sapiens; assay: Sensory evaluation was done at a concentration of 1000 p.p.m. against other properties.; method in brief: as §2
Homo sapiens [15] = organism: Homo sapiens; assay: Sensory evaluation was done for sweetness at a concentration of 1000 p.p.m. against compound potency calculated on a molar basis.
Method in brief: (§3)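 Solutions were tasted at about pH 7. Sweetness potency was expressed two ways: Pw, calculated on a weight basis, and Pm, calculated on a molar basis.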

Homo sapiens [16] = organism: Homo sapiens; assay: Sensory evaluation was done for sweetness at a concentration of 1000 p.p.m. against sample intensity relative to 10% sucrose.; method in brief: as §2
Homo sapiens [17] = organism: Homo sapiens; assay: Sensory evaluation was done at a concentration of 1000 p.p.m. against property of bitterness.; method in brief: as §2
Homo sapiens [18] = organism: Homo sapiens; assay: Sensory evaluation was done for sweetness at a concentration of 1000 p.p.m. against compound potency calculated on weight basis.; method in brief: as §3
Homo sapiens [19] = organism: Homo sapiens; assay: Sensory evaluation was done for sweetness at a concentration of 3000 p.p.m. against sample intensity relative to 10% sucrose.
Method in brief: (§4)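 Sensory evaluation of the samples in solution at pH ~7, where carboxylic acids are ionized.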

Homo sapiens [20] = organism: Homo sapiens; assay: Sensory evaluation was done for sweetness at a concentration of 3000 p.p.m. against compound potency calculated on a molar basis.; method in brief: as §4
Homo sapiens [21] = organism: Homo sapiens; assay: Sensory evaluation was done at a concentration of 3000 p.p.m. against property of sweetness.; method in brief: as §4
Homo sapiens [22] = organism: Homo sapiens; assay: Sensory evaluation was done at a concentration of 3000 p.p.m. against other properties.; method in brief: as §4
Homo sapiens [23] = organism: Homo sapiens; assay: Sensory evaluation was done for sweetness at a concentration of 3000 p.p.m. against compound potency calculated on weight basis.; method in brief: as §4
Homo sapiens [24] = organism: Homo sapiens; assay: Sensory evaluation was done at a concentration of 3000 p.p.m. against property of bitterness.; method in brief: as §4
Homo sapiens [25] = organism: Homo sapiens; assay: Sensory evaluation was done at a concentration of 631 p.p.m. against other properties.; method in brief: as §2
Homo sapiens [26] = organism: Homo sapiens; assay: Sensory evaluation was done at a concentration of 631 p.p.m. against property of sweetness.; method in brief: as §2
Homo sapiens [27] = organism: Homo sapiens; assay: Sensory evaluation was done for sweetness at a concentration of 631 p.p.m. against compound potency calculated on a molar basis.; method in brief: as §1
Homo sapiens [28] = organism: Homo sapiens; assay: Sensory evaluation was done at a concentration of 631 p.p.m. against property of bitterness.; method in brief: as §2
Homo sapiens [29] = organism: Homo sapiens; assay: Sensory evaluation was done for sweetness at a concentration of 631 p.p.m. against sample intensity relative to 10% sucrose.; method in brief: as §1
Homo sapiens [30] = organism: Homo sapiens; assay: Sensory evaluation was done for sweetness at a concentration of 631 p.p.m. against compound potency calculated on weight basis.; method in brief: as §1

Q: How did the Ip (Homo sapiens [1]) turn out when `C=C1C[C@@]23CC[C@H]4[C@@](C)(CCC[C@@]4(C)C(=O)OC(CCN)C(=O)O)[C@@H]2CC[C@]1(O[C@@H]1O[C@@H](CO)[C@@H](O)[C@H](O)[C@@H]1O[C@@H]1O[C@@H](CO)[C@@H](O)[C@H](O)[C@@H]1O)C3` (stereo partly specified) was run?
A: Its Ip is 1.1.

Q: And the Sensory evaluation (Homo sapiens [2])?
A: Its Sensory evaluation is 79.

Q: And the Pw (Homo sapiens [3])?
A: The Pw was 170.

Q: And the Pm (Homo sapiens [4])?
A: Its Pm is 360.

Q: What about the Sensory evaluation (Homo sapiens [5]) of the same molecule?
A: The Sensory evaluation was 3.

Q: What about the Sensory evaluation (Homo sapiens [6]) of the same molecule?
A: Its Sensory evaluation is 18.

Q: Which Ip (Homo sapiens [1]) does the source give for `C=C1C[C@@]23CC[C@H]4[C@@](C)(CCC[C@@]4(C)C(=O)OCCCCS(=O)(=O)[O-])[C@@H]2CC[C@]1(O[C@@H]1O[C@@H](CO)[C@@H](O)[C@H](O)[C@@H]1O[C@@H]1O[C@@H](CO)[C@@H](O)[C@H](O)[C@@H]1O)C3.[Na+]` here?
A: Its Ip is 0.8.

Q: And the Sensory evaluation (Homo sapiens [2])?
A: The Sensory evaluation was 79.

Q: And the Pw (Homo sapiens [3])?
A: Its Pw is 120.

Q: What about the Pm (Homo sapiens [4]) of the same molecule?
A: The Pm was 290.

Q: And the Sensory evaluation (Homo sapiens [5])?
A: Its Sensory evaluation is 4.

Q: What about the Sensory evaluation (Homo sapiens [6]) of the same molecule?
A: The Sensory evaluation was 17.

Q: What does the source list for `C=C1C[C@@]23CC[C@H]4[C@@](C)(CCC[C@@]4(C)C(=O)OCC(=O)O)[C@@H]2CC[C@]1(O[C@@H]1O[C@@H](CO)[C@@H](O)[C@H](O)[C@@H]1O[C@@H]1O[C@@H](CO)[C@@H](O)[C@H](O)[C@@H]1O)C3`?
A: Sensory evaluation (Homo sapiens [7]): 80; Pw (Homo sapiens [8]): 140; Sensory evaluation (Homo sapiens [9]): 19; Sensory evaluation (Homo sapiens [10]): 1; Ip (Homo sapiens [11]): 0.9; Pm (Homo sapiens [12]): 310

Q: How did the Sensory evaluation (Homo sapiens [13]) turn out when `CC1=CC(=O)NS(=O)(=O)O1` [ACESULFAME] was run?
A: Its Sensory evaluation is 83.

Q: And the Sensory evaluation (Homo sapiens [14])?
A: Its Sensory evaluation is 1.

Q: What about the Pm (Homo sapiens [15]) of the same molecule?
A: The Pm was 55.

Q: What about the Ip (Homo sapiens [16]) of the same molecule?
A: The Ip was 1.

Q: What about the Sensory evaluation (Homo sapiens [17]) of the same molecule?
A: The Sensory evaluation was 16.

Q: What about the Pw (Homo sapiens [18]) of the same molecule?
A: Its Pw is 100.

Q: What does the source list for `CC12CC[C@](C)(C(=O)O)CC1C1=CC(=O)[C@@H]3[C@@]4(C)CC[C@H](O[C@H]5O[C@H](C(=O)O)[C@@H](O)[C@H](O)[C@H]5O[C@@H]5O[C@H](C(=O)O)[C@@H](O)[C@H](O)[C@H]5O)C(C)(C)[C@@H]4CC[C@@]3(C)[C@]1(C)CC2.N` (stereo partly specified)?
A: Ip (Homo sapiens [19]): 1; Pm (Homo sapiens [20]): 90; Sensory evaluation (Homo sapiens [21]): 84; Sensory evaluation (Homo sapiens [22]): 13; Pw (Homo sapiens [23]): 33; Sensory evaluation (Homo sapiens [24]): 3

Q: Which results are given for `C=C1C[C@@]23CC[C@H]4[C@@](C)(CCC[C@@]4(C)C(=O)OCCC(S(=O)(=O)[O-])S(=O)(=O)[O-])[C@@H]2CC[C@]1(O[C@H]1O[C@H](CO)[C@@H](O)[C@H](O)[C@H]1O[C@@H]1O[C@H](CO)[C@@H](O)[C@H](O)[C@H]1O)C3.[Na+].[Na+]`?
A: Sensory evaluation (Homo sapiens [25]): 4; Sensory evaluation (Homo sapiens [26]): 96; Pm (Homo sapiens [27]): 310; Sensory evaluation (Homo sapiens [28]): 0; Ip (Homo sapiens [29]): 0.8; Pw (Homo sapiens [30]): 120
